Data as given in ChEMBL document CHEMBL3871272, “Systemic optimization and structural evaluation of quinoline derivatives as transthyretin amyloidogenesis inhibitors” (Eur J Med Chem, 2016).
pIC50: −log10 of the molar value. Values belong to the compound of their own block, whether it stands above or below them. Active and inactive are the calls of the source. No cut-off for these calls is given here.

Assays:
[1] = biological target: T1, Transthyretin (Homo sapiens, UniProt P02766); assay: Inhibition of wild type TTR (unknown origin) assessed as inhibition of acid-mediated amyloidogenesis by measuring fibril formation preincubated with enzyme followed by amyloidogenesis stimulation by adjusting pH to 4.4 measured after 72 hrs relative to control
[2] = biological target: T1, Transthyretin; assay: Inhibition of wild type TTR (unknown origin) assessed as inhibition of acid-mediated amyloidogenesis by measuring fibril formation at 7.2 uM preincubated with enzyme followed by amyloidogenesis stimulation by adjusting pH to 4.4 measured after 72 hrs relative to control; set-up: scale not given: the % may be the effect or the level left
Method in brief: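 WT-TTR (3.6 µM, physiological level) was preincubated with inhibitor at 7.2 or 3.6 µM. The pH was then adjusted to 4.4 to trigger fibril formation, 37 °C, 72 h. Fibrils were expressed relative to untreated WT-TTR set at 100%.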

[3] = biological target: T1, Transthyretin; assay: Inhibition of wild type TTR (unknown origin) assessed as inhibition of acid-mediated amyloidogenesis by measuring fibril formation at 3.6 uM preincubated with enzyme followed by amyloidogenesis stimulation by adjusting pH to 4.4 measured after 72 hrs relative to control; set-up: scale not given: the % may be the effect or the level left
Method in brief: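 WT-TTR (3.6 μM, physiological concentration) preincubated with inhibitor (3.6 or 7.2 μM), then fibril formation triggered by adjusting pH to 4.4; incubated 37 °C, 72 h. Fibril formation expressed as percent of untreated WT-TTR (100%).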

[4] = AUC (0 to t) in Sprague-Dawley rat at 5 mg/kg, po administered as single dose via oral gavage by HPLC/MS/MS method; type: ADME, organism-based; settings: in vivo
Method in brief: (§1)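 Male Sprague-Dawley rats, fasted overnight, 5 animals. Single 5 mg/kg oral dose by gavage needle, given as a 2.5 mg/mL solution in 10% DMSO, 40% PEG400 and 50% saline. Plasma was processed by mixing and centrifugation at 12,000 g for 10 min, with an internal standard added, then analysed by RP-HPLC. Parameters were calculated for each animal and averaged.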

[5] = Cmax in Sprague-Dawley rat at 5 mg/kg, po administered as single dose via oral gavage by HPLC/MS/MS method; type: ADME, organism-based; settings: in vivo
Method in brief: (§2)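 Five overnight-fasted male SD rats received a single 5 mg/kg dose by gavage needle. Dosing solution 2.5 mg/mL in 10% DMSO, 40% PEG400, 50% saline. Plasma concentration-time profiles were obtained, and parameters were calculated for each animal and then averaged.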

[6] = system: Transthyretin (Homo sapiens), P02766 [V50M]; assay: Inhibition of TTR V30M mutant (unknown origin) assessed as inhibition of acid-mediated amyloidogenesis by measuring reduction in fibril formation at 3.6 uM preincubated with enzyme followed by amyloidogenesis stimulation by adjusting pH to 4.4 measured up to 120 hrs relative to control
Method in brief: (§3)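 Time-course version of the acid-mediated fibril formation assay: inhibitor at a concentration equal to the TTR tetramer (3.6 μM), preincubated with TTR, then acidified to pH 4.4. Fibril formation followed over 120 h instead of at a fixed 72 h, relative to untreated TTR.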

[7] = Tmax in Sprague-Dawley rat at 5 mg/kg, po administered as single dose via oral gavage by HPLC/MS/MS method; type: ADME, organism-based; settings: in vivo; method in brief: as §2
[8] = Terminal half life in Sprague-Dawley rat at 5 mg/kg, po administered as single dose via oral gavage by HPLC/MS/MS method; type: ADME, organism-based; settings: in vivo, read-out: beta t1/2 (converted); method in brief: as §2
[9] = biological target: T1, Transthyretin; assay: Inhibition of wild type TTR (unknown origin) assessed as inhibition of acid-mediated amyloidogenesis by measuring reduction in fibril formation at 3.6 uM preincubated with enzyme followed by amyloidogenesis stimulation by adjusting pH to 4.4 measured up to 120 hrs relative to control; method in brief: as §3
[10] = AUC (0 to t) in Sprague-Dawley rat at 2 mg/kg, iv administered as single dose by HPLC/MS/MS method; type: ADME, organism-based; settings: in vivo
Method in brief: (§4)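 Male Sprague-Dawley rats, fasted overnight, 4 animals. Single 2 mg/kg IV dose via tail vein, given as a 1 mg/mL solution in 10% DMSO, 40% PEG400 and 50% saline. Plasma was processed by vigorous mixing and centrifugation at 12,000 g for 10 min, with an internal standard added, then analysed by RP-HPLC. Parameters were calculated for each animal and averaged.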

[11] = Plasma clearance in Sprague-Dawley rat at 2 mg/kg, iv administered as single dose by HPLC/MS/MS method; type: ADME, organism-based
Method in brief: (§5)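 Male SD rats, fasted overnight, four animals, single tail-vein IV dose of 2 mg/kg. Dosing solution 1 mg/mL in 10% DMSO, 40% PEG400, 50% saline. Plasma concentrations were measured over time. Parameters were calculated per animal and averaged.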

[12] = biological target: Transthyretin (Homo sapiens, UniProt P02766, V50M); assay: Inhibition of TTR V30M mutant (unknown origin) assessed as inhibition of acid-mediated amyloidogenesis by measuring fibril formation preincubated with enzyme followed by amyloidogenesis stimulation by adjusting pH to 4.4 measured after 72 hrs relative to control
[13] = Cmax in Sprague-Dawley rat at 2 mg/kg, iv administered as single dose by HPLC/MS/MS method; type: ADME, organism-based; set-up: dose 2 mg/kg, route intravenous; settings: in vivo; method in brief: as §5
[14] = Tmax in Sprague-Dawley rat at 2 mg/kg, iv administered as single dose by HPLC/MS/MS method; type: ADME, organism-based; settings: in vivo; method in brief: as §5
[15] = Oral bioavailability in Sprague-Dawley rat at 5 mg/kg administered as single dose by HPLC/MS/MS method; type: ADME, organism-based; settings: in vivo
Method in brief: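 Bioavailability was taken from dose-normalized AUC0-∞ after oral (5 mg/kg, gavage, n=5) versus IV (2 mg/kg, tail vein, n=4) dosing in fasted male SD rats. Vehicle: 10% DMSO, 40% PEG400, 50% saline.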

[16] = Volume of distribution at steady state distribution in Sprague-Dawley rat at 2 mg/kg, iv administered as single dose by HPLC/MS/MS method; type: ADME, organism-based; settings: in vivo, read-out: Vdss; method in brief: as §5
[17] = system: Transthyretin (Homo sapiens), P02766 [V50M]; assay: Inhibition of TTR V30M mutant (unknown origin) assessed as inhibition of acid-mediated amyloidogenesis by measuring fibril formation at 7.2 uM preincubated with enzyme followed by amyloidogenesis stimulation by adjusting pH to 4.4 measured after 72 hrs relative to control; set-up: scale not given: the % may be the effect or the level left
Method in brief: (§6)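 V30M-TTR (3.6 μM) preincubated with inhibitor (3.6 or 7.2 μM), then fibril formation triggered by adjusting pH to 4.4; incubated 37 °C, 72 h. Fibril formation expressed as percent of untreated V30M-TTR (100%).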

[18] = AUC (0 to infinity) in Sprague-Dawley rat at 2 mg/kg, iv administered as single dose by HPLC/MS/MS method; type: ADME, organism-based; set-up: dose 2 mg/kg, time infinity, route intravenous; settings: in vivo; method in brief: as §4
[19] = system: Transthyretin (Homo sapiens), P02766 [V50M]; assay: Inhibition of TTR V30M mutant (unknown origin) assessed as inhibition of acid-mediated amyloidogenesis by measuring fibril formation at 3.6 uM preincubated with enzyme followed by amyloidogenesis stimulation by adjusting pH to 4.4 measured after 72 hrs relative to control; set-up: scale not given: the % may be the effect or the level left; method in brief: as §6
[20] = Terminal half life in Sprague-Dawley rat at 2 mg/kg, iv administered as single dose by HPLC/MS/MS method; type: ADME, organism-based; settings: in vivo, read-out: beta t1/2 (converted); method in brief: as §5
[21] = AUC (0 to infinity) in Sprague-Dawley rat at 5 mg/kg, po administered as single dose via oral gavage by HPLC/MS/MS method; type: ADME, organism-based; settings: in vivo; method in brief: as §1

pIC50 [1]: 5.59 | Activity [2]: 9.6% | Activity [3]: 32.1%
SMILES: Cc1cc(C#Cc2ccc3cc(O)ccc3n2)cc(C)c1O

AUC(0-t) [4]: 2840 ng·h/mL | Cmax [5]: 665 ng/mL | inhibition [6]: > 80% | Tmax [7]: 0.598 h | half-life [8]: 202 min | inhibition [9]: 7 to 23% | AUC(0-t) [10]: 4510 ng·h/mL | pIC50 [1]: 5.83 | clearance [11]: 7.34 mL/min/kg | pIC50 [12]: 5.79 | Cmax [13]: 2380 ng/mL | Tmax [14]: 4.98 min | Activity [2]: 0.9% | bioavailability [15]: 27.2% | Vd [16]: 1.13 L/kg | Activity [17]: 5% | AUC(0-inf) [18]: 4590 ng·h/mL | Activity [19]: 16.6% | half-life [20]: 165 min | AUC(0-inf) [21]: 3120 ng·h/mL | Activity [3]: 17.7%
SMILES: Cc1cc(/C=C/c2cc3ccc(O)cc3nc2Cl)cc(C)c1O

Activity [2]: 92.9%
SMILES: Cc1cc(/C=C/c2ccc3cc([N+](=O)[O-])ccc3n2)cc(C)c1O

Activity [2]: 99%
SMILES: CCc1cc(C#Cc2ccc3ccccc3n2)ccc1O

Activity [2]: 22.1%
SMILES: COc1ccc2nc(C#Cc3cc(C)c(O)c(C)c3)ccc2c1

Activity [2]: 2.3% | Activity [3]: 33.2%
SMILES: Cc1cc(/C=C/c2cc3ccccc3nc2Cl)cc(C)c1O

pIC50 [1]: 5.66 | Activity [2]: 10.2% | Activity [3]: 25.6%
SMILES: Cc1cc(C#Cc2ccc3ccccc3n2)cc(C)c1O

Activity [2]: 26.8% | Activity [3]: 51.3%
SMILES: Cc1cc(/C=C/c2ccc3cc(N)ccc3n2)cc(C)c1O

AUC(0-t) [4]: 226 ng·h/mL | Cmax [5]: 138 ng/mL | Tmax [7]: 2.45 h | half-life [8]: 95.5 min | AUC(0-t) [10]: 1330 ng·h/mL | pIC50 [1]: 5.72 | clearance [11]: 25.1 mL/min/kg | Cmax [13]: 3110 ng/mL | Tmax [14]: 4.98 min | Activity [2]: 4.8% | bioavailability [15]: 6.89% | Vd [16]: 1.48 L/kg | AUC(0-inf) [18]: 1350 ng·h/mL | half-life [20]: 163 min | AUC(0-inf) [21]: 232 ng·h/mL | Activity [3]: 17.9%
SMILES: Cc1cc(C#Cc2ccc3cc(N)ccc3n2)cc(C)c1O

inhibition [9]: Active | Activity [2]: 1% | Activity [17]: 3.2% | Activity [19]: 17% | Activity [3]: 14.8%
SMILES: O=C(O)c1ccc2nc(-c3cc(Cl)cc(Cl)c3)oc2c1

Activity [2]: 26.3%
SMILES: Cc1cc(/C=C/c2ccc3ccccc3n2)cc(C)c1O

Activity [2]: 73.9%
SMILES: Oc1ccc(C#Cc2ccc3ccccc3n2)cc1

Activity [2]: 97.3%
SMILES: CC(C)c1cc(C#Cc2ccc3ccccc3n2)ccc1O

pIC50 [1]: 5.69 | Activity [2]: 3.6% | Activity [3]: 20.9%
SMILES: Cc1cc(C#Cc2ccc3cc([N+](=O)[O-])ccc3n2)cc(C)c1O

Activity [2]: 93.4%
SMILES: CCc1cc(C#Cc2ccc3ccccc3n2)cc(CC)c1O
